Screening results from PubChem.
In the library only some 1% were active in any assay of this set; here they are far more common.
KLK5 inh – human KLK5 protease inhibitors, primary screen, biochemical, 1536-well. inhibition, % at 5 µM. recombinant hK5, fluorogenic AMC substrate cleavage. Kallikrein-5 (Homo sapiens), Q9Y337. 210,000 tested, 0.59% active;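 active = inhibition of 40% or more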
Thrombin inh – human alpha-thrombin inhibitors, primary screen, counter-screen for coagulation protease inhibitor project, biochemical, 1536-well, fluorogenic AMC substrate | Prothrombin (Homo sapiens), P00734 | Boc-VPR-AMC fluorogenic substrate cleavage | inhibition, % at 5 µM | 220,000 tested, 0.26% active | AID 1046, 2008;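 active = inhibition at or above 40%; inactive = inhibition below 40%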
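System: human alpha-thrombin protein; Compound dosing: one concentration per compound, 5 µM, with 0.2% DMSO; Timing: reaction at room temperature; Technique: AMC fluorescence, 355/460 nm; Controls: enzyme without compound as high, wells lacking enzyme as low.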
FXIa inh 1536 – human FXIa protease inhibitors, primary screen, biochemical, 1536-well; purified FXIa, Boc-Glu-Ala-Arg-AMC fluorogenic substrate; inhibition, % at 5 µM; 220,000 tested, 0.14% active;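 active = inhibition of at least 40%; inactive = inhibition below 40%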;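 note: fluorescence of freed AMC excited at 355 nm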
Target sequence (P03951 19-387 limits assumed): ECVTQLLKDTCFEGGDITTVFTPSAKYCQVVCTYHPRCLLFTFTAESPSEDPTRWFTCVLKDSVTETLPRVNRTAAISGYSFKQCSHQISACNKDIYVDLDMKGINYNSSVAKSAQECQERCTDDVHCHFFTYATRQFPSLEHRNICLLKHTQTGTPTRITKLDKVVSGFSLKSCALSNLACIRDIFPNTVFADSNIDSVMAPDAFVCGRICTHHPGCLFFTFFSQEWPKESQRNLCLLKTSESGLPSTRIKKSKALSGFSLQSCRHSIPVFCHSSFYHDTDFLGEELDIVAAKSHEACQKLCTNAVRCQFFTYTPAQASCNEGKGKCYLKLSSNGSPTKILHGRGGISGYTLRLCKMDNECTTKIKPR
Target sequence (P03951 388-625 limits assumed): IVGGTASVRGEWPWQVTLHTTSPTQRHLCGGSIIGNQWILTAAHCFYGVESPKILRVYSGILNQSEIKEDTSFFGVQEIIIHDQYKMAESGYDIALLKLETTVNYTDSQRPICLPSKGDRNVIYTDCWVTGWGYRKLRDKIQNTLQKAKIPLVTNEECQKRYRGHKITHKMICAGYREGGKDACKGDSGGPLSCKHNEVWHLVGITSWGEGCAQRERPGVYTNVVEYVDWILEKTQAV
FXIIa inh – human FXIIa protease inhibitors, primary screen, biochemical, 1536-well. purified FXIIa, Boc-QGR-AMC fluorogenic substrate, 2 h. 220,000 tested, 0.3% active. AID 800, 2007. Coagulation factor XII (Homo sapiens), P00748. inhibition, % at 5 µM; in the data active = inhibition above about 40%
Numbers stand for hits; i = inactive; nt = no result shown.

SMILES | KLK5 inh | Thrombin inh | FXIa inh 1536 | FXIIa inh
CC(C)CC(NC(=O)CNC(=O)C1O[C@@H]2OC(C)(C)O[C@@H]2[C@H]2OC(C)(C)O[C@@H]12)C(=O)O (stereo not given in full) | nt | i | i | i
Cc1ccccc1Cn1cnc2c(NS(C)(=O)=O)c(C)c(C)cc21 | i | i | i | 41
CCOC(=O)N1CCC(NS(=O)(=O)c2ccc(C#N)cc2)CC1 | i | i | i | i
COc1ccc(N(Cc2cc3ccccc3[nH]c2=O)C(=O)C2CCCO2)cc1 (stereo not given) | i | i | i | i
O=C(c1ccco1)N1CCN(C(=O)N2c3ccccc3Sc3ccccc32)CC1 | 42.9 | 103.8 | i | i
COCCSc1nnc(NC(=O)c2ccc([N+](=O)[O-])cc2)s1 | i | i | i | i
CCc1ccc(C2CC(c3ccccc3)n3ncnc3N2)cc1 (stereo not given) | 45.0 | i | i | i
O=C(Nc1ccc(N2CCOCC2)cc1N1CCOCC1)c1ccc([N+](=O)[O-])cc1 | i | i | i | i
O=C(c1cccs1)n1nc(-c2ccccc2)nc1NCc1ccco1 | i | i | i | i
CSCCC(NS(=O)(=O)c1ccc(C)cc1)C(=O)NC1CCCCC1 (stereo not given) | i | i | i | i
CCN(CC)C(=O)n1cnc(-c2ccccc2)c1-c1ccccc1 | i | i | i | i
CCOC(=O)C1CCCN(C2CC(=O)N(c3ccc(C)cc3)C2=O)C1 (stereo not given) | 40.5 | i | i | i
CCCOc1ccc(/C=N/NC(=O)C2CCCN2S(=O)(=O)c2ccc(Cl)cc2)cc1 (stereo not given) | 49.4 | i | i | i
CCN1C(=O)c2n[nH]c(C(=O)OC)c2C1=O | 90 | i | i | 44
Cc1nn(-c2ccccc2)c(C)c1NC(=O)c1cccs1 | 50 | i | i | i
Cc1ccc(N2C(=S)NC3c4ccccc4OC2(C)C3C(=O)N(C)C)cc1 (stereo not given) | i | 44.4 | i | i
CCOC(=O)CSc1nnc(NC(=O)c2cc([N+](=O)[O-])cc([N+](=O)[O-])c2)s1 | i | 92.2 | i | i
O=C(NCc1ccccc1F)c1ccc(S(=O)(=O)Nc2cccc(C(F)(F)F)c2)cc1 | i | i | i | i
O=C(Nc1cc(=O)[nH]c2ncnn12)c1ccco1 | 57 | i | i | 42
O=C(Nc1ccc(Nc2ccncc2)cc1)c1ccc(Nc2ccnc3ccc([N+](=O)[O-])cc23)cc1[N+](=O)[O-] | i | i | i | i
O=C(CNC(=S)N(Cc1ccccc1)Cc1ccccc1F)NCCc1ccccc1 | i | i | i | 41
O=C(NNc1cc(N2CCOCC2)nc(N2CCOCC2)n1)c1ccc([N+](=O)[O-])cc1 | 68 | i | i | i
CN(C)S(=O)(=O)c1ccc(Cl)c(-c2nnc3n2CCCCC3)c1 | i | i | i | i
CCOC(=O)C1CCN(C(=O)c2cc3ccccc3oc2=O)CC1 | i | i | i | i
CCOP(=O)(OCC)C(Nc1ccccc1)c1ccccc1C(F)(F)F (stereo not given) | i | i | i | i
SMILES | KLK5 inh | Thrombin inh | FXIa inh 1536 | FXIIa inh
CCn1c(C(=O)Nc2ccsc2C(=O)OC)cc2sc(Cl)cc21 | 46.5 | i | i | i
CCOC(=O)Cc1csc(NC(=O)c2sc3nc4cc(C)ccc4cc3c2N)n1 | i | i | i | i
O=C(CCS(=O)(=O)c1cccc2nsnc12)NC1CCCCCC1 | 41 | i | i | i
CCCN(CCC)S(=O)(=O)c1ccc(C(=O)NNc2nc(-c3ccccc3)c3cc(Br)ccc3n2)cc1 | i | i | 65.6 | i
CC(=O)NC1CCCN(O)C(=O)/C=C(\C)CCOC(=O)C(NC(C)=O)CCCN(O)C(=O)/C=C(\C)CCOC(=O)C(NC(C)=O)CCCN(O)C(=O)/C=C(\C)CCOC1=O (stereo not given) | i | i | i | i
Cc1ccc(OCC(=O)N2CCCCC2)c(Br)c1 | 48 | i | i | i
CC(=O)Nc1ccc(NC(=O)C(C)OC(=O)CNS(=O)(=O)c2cccc(Cl)c2)cc1 (stereo not given) | i | i | i | i
Cc1cccc(NC(=S)NC(=O)/C=C/c2ccccc2)n1 | i | 50.3 | i | i
CCCn1c(SCC(=O)NCc2ccccc2)n[nH]c1=O | i | i | i | i
CCSc1nnc(NC(=O)[C@H](C)N2C(=O)C3CC=CCC3C2=O)s1 (stereo not given in full) | 46 | i | 56 | i
O=C(NNC(=O)c1cccs1)c1ccc([N+](=O)[O-])cc1 | i | i | i | i
CNC(=O)COC(=O)c1ccc(Cl)c(S(N)(=O)=O)c1 | 49 | i | i | i
O=C(NCc1ccc(F)cc1)c1ccc(S(=O)(=O)Nc2cccc(C(F)(F)F)c2)cc1 | 49 | i | i | i
COC(=O)c1c(NC(=O)c2ccoc2C)sc2c1CCC2 | i | i | i | i
CCc1ccc[n+](-c2[nH]c(=O)sc2/C=N/N=C(\N)[O-])c1 | i | i | 42.3 | i
O=P(CCO)(c1ccccc1)c1ccccc1 | i | i | i | nt
Cc1ccc2nc(NC(=O)CSCC(=O)OCC(=O)c3ccc(Br)cc3)sc2c1 | i | 92.0 | i | i
CSc1nc(SCC(=O)NCc2ccco2)c2c3c(sc2n1)COC(C)(C)C3 | i | i | i | i
CC(C)C(=O)NC(=S)Nc1ccc(S(=O)(=O)Nc2ccccc2)cc1 | 43.1 | i | i | i
Cc1ccsc1/C=N\NC(=O)c1ccc2c(c1)OCO2 | i | i | i | i
O=C(CCC(=O)N1CCOCC1)c1ccc(F)cc1 | i | i | i | i
CC(=O)Nc1ccc(NC(=O)CSc2nccn2Cc2ccccc2)cc1 | 57.4 | i | i | i
COc1cccc2sc(NC(=O)c3ccc(S(=O)(=O)N4CCOCC4)cc3)nc12 | i | i | i | 41
CN(CCC#N)C(=O)COC(=O)c1c2c(nc3ccccc13)/C(=C/c1ccco1)CC2 | i | i | i | i
O=C(Oc1ccc(=O)n(-c2ccccc2)n1)c1ccc(Cl)cc1 | i | i | 51.3 | i
SMILES | KLK5 inh | Thrombin inh | FXIa inh 1536 | FXIIa inh
CCN(CC)CCOC(=O)c1ccc(NC(=O)c2cn(-c3ccccc3)nc2-c2cccs2)cc1 | i | nt | i | i
CN(C)C(=O)c1cn(N(C)c2ncc(C(F)(F)F)cc2Cl)c(=O)c2ccccc12 | i | i | i | i
Cc1ccc(C(=O)NNC(=S)NC(=O)COc2ccccc2)cc1 | i | i | 41 | i
CC1=[N+](C)c2ccc3ccccc3c2C1(C)C | i | i | i | i
COc1cccc(N2C(=O)CC(N3CCN(CCN=CC4=C(O)CC(C)(C)CC4=O)CC3)C2=O)c1 (stereo not given) | i | i | i | i
CCCCOCCCNC(=O)C1CCCCC1 | 41 | i | i | i
Nc1nnc(-c2cccc([N+](=O)[O-])c2)o1 | 50.9 | i | i | i
O=C(NCCc1cccc(Cl)c1)c1cc([N+](=O)[O-])ccc1Cl | i | i | i | i
